Columns and labels:
[1] = test system: Aspergillus niger; assay: Antifungal activity against Aspergillus niger assessed as mycelial growth at 100 umol/L by filter disk method relative to control; format: functional; conditions: in the assay text read “by incorporation into growth medium” for “by filter disk method”
Outline: (§1)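 Agar-incorporation assay rather than disk. Compound in a few drops of DMSO, ultrafiltered and added to autoclaved, still-molten PDA at 50, 100 or 200 μmol L⁻¹. 1 cm mycelial plugs inoculated, 40 dishes per treatment per species. Grown 3 days at 22 °C in darkness. Mycelial growth expressed as % of DMSO-only controls (100%). Student–Neumann–Keuls test, p = 0.05.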

[2] = test system: Botrytis; assay: Antifungal activity against Botrytis cinerea assessed as mycelial growth at 200 umol/L by filter disk method relative to control; format: functional; conditions: in the assay text read “by incorporation into PDA growth medium” for “by filter disk method”; outline: as §1
[3] = test system: Polyporus; assay: Antifungal activity against Polyporus marginatus assessed as mycelial growth at 50 umol/L by filter disk method relative to control; format: functional; conditions: in the assay text read “by incorporation into growth medium” for “by filter disk method”; outline: as §1
[4] = test system: Trichoderma viride; assay: Antifungal activity against Trichoderma viride assessed as mycelial growth at 100 umol/L by filter disk method relative to control; format: functional; conditions: in the assay text read “by incorporation into growth medium” for “by filter disk method”; outline: as §1
[5] = test system: Alternaria alternata; assay: Antifungal activity against Alternaria alternata assessed as mycelial growth at 50 umol/L by filter disk method relative to control; format: functional; conditions: in the assay text read “by incorporation into growth medium” for “by filter disk method”; outline: as §1
[6] = test system: Trichoderma viride; assay: Antifungal activity against Trichoderma viride assessed as mycelial growth at 50 umol/L by filter disk method relative to control; format: functional; conditions: in the assay text read “by incorporation into growth medium” for “by filter disk method”; outline: as §1
[7] = test system: Guignardia aesculi; assay: Antifungal activity against Guignardia aesculi assessed as mycelial growth at 50 umol/L by […] relative to control; format: functional; outline: as §1
[8] = test system: Rhizopus stolonifer; assay: Antifungal activity against Rhizopus stolonifer assessed as mycelial growth at 50 umol/L by […] relative to control; format: functional; outline: as §1
[9] = test system: Aspergillus niger; assay: Antifungal activity against Aspergillus niger assessed as mycelial growth at 200 umol/L by filter disk method relative to control; format: functional; conditions: in the assay text read “by incorporation into growth medium” for “by filter disk method”; outline: as §1
[10] = test system: Penicillium expansum; assay: Antifungal activity against Penicillium expansum assessed as mycelial growth at 100 umol/L […] relative to control; format: functional; outline: as §1
[11] = test system: Guignardia aesculi; assay: Antifungal activity against Guignardia aesculi assessed as mycelial growth at 0.15 mg/disk by filter disk method relative to control; format: functional
Outline: (§2)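 Compound dissolved in a few drops of absolute EtOH and loaded onto 5 mm paper disks at 0.15, 1.5 or 15 mg per disk. Disks placed on PDA in 12 cm Petri dishes, 30 dishes per treatment per species. Inhibition zones measured in mm after 3 days at 27 °C. EtOH-only disk as control. Growth given as % of control (100%). Student–Neumann–Keuls test, p = 0.05.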

[12] = test system: Fusarium basilici; assay: Antifungal activity against Fusarium basilici assessed as mycelial growth at 0.15 mg/disk by filter disk method relative to control
[13] = test system: Fusarium oxysporum f. sp. dianthi; assay: Antifungal activity against Fusarium oxysporum dianthi assessed as mycelial growth at 100 umol/L by […] relative to control; format: functional; outline: as §1
[14] = test system: Alternaria dianthi; assay: Antifungal activity against Alternaria dianthi assessed as mycelial growth at 100 umol/L by filter disk method relative to control; format: functional; conditions: in the assay text read “by incorporation into growth medium” for “by filter disk method”; outline: as §1
[15] = test system: Penicillium expansum; assay: Antifungal activity against Penicillium expansum assessed as mycelial growth at 50 umol/L […] relative to control; format: functional; outline: as §1
[16] = test system: Globisporangium ultimum; assay: Antifungal activity against Pythium ultimum assessed as mycelial growth at 1.5 mg/disk by filter disk method relative to control; format: functional; outline: as §2
[17] = test system: Fulvia fulva; assay: Antifungal activity against Cladosporium fulvum assessed as mycelial growth at 100 umol/L by filter disk method relative to control; format: functional; conditions: in the assay text read “by incorporation into PDA growth medium” for “by filter disk method”; outline: as §1
[18] = test system: Guignardia aesculi; assay: Antifungal activity against Guignardia aesculi assessed as mycelial growth at 100 umol/L by filter disk method relative to control; format: functional; conditions: in the assay text read “by incorporation into the growth medium” for “by filter disk method”; outline: as §1
[19] = Antifungal activity against Rhizopus stolonifer assessed as mycelial growth at 100 umol/L […] relative to control; format: functional; outline: as §1
[20] = test system: Fulvia fulva; assay: Antifungal activity against Cladosporium fulvum assessed as mycelial growth at 200 umol/L […] relative to control; format: functional; outline: as §1
[21] = test system: Alternaria dianthi; assay: Antifungal activity against Alternaria dianthi assessed as mycelial growth at 200 umol/L by filter disk method relative to control; format: functional; conditions: in the assay text read “by incorporation into growth medium” for “by filter disk method”; outline: as §1
[22] = test system: Rhizopus stolonifer; assay: Antifungal activity against Rhizopus stolonifer assessed as mycelial growth at 200 umol/L […] relative to control; format: functional; outline: as §1
[23] = test system: Botrytis; assay: Antifungal activity against Botrytis cinerea assessed as mycelial growth at 50 umol/L by filter disk method relative to control; format: functional; conditions: in the assay text read “by incorporation into PDA growth medium” for “by filter disk method”; outline: as §1
[24] = test system: Globisporangium ultimum; assay: Antifungal activity against Pythium ultimum assessed as mycelial growth at 15 mg/disk by filter disk method relative to control; format: functional; outline: as §2
[25] = test system: Guignardia aesculi; assay: Antifungal activity against Guignardia aesculi assessed as mycelial growth at 1.5 mg/disk by filter disk method relative to control; format: functional; outline: as §2
[26] = test system: Aspergillus niger; assay: Antifungal activity against Aspergillus niger assessed as mycelial growth at 50 umol/L by filter disk method relative to control; format: functional; conditions: in the assay text read “by incorporation into growth medium” for “by filter disk method”; outline: as §1
[27] = test system: Botrytis; assay: Antifungal activity against Botrytis cinerea assessed as mycelial growth at 100 umol/L by filter disk method relative to control; format: functional; conditions: in the assay text read “by incorporation into PDA growth medium” for “by filter disk method”; outline: as §1
[28] = Antifungal activity against Fusarium oxysporum dianthi assessed as mycelial growth at 50 umol/L […] relative to control; format: functional; conditions: Fusarium oxysporum f. sp. dianthi; outline: as §1
[29] = test system: Alternaria alternata; assay: Antifungal activity against Alternaria alternata assessed as mycelial growth at 100 umol/L by filter disk method relative to control; format: functional; conditions: in the assay text read “by incorporation into growth medium” for “by filter disk method”; outline: as §1
[30] = test system: Fusarium basilici; assay: Antifungal activity against Fusarium basilici assessed as mycelial growth at 1.5 mg/disk by filter disk method relative to control
[31] = test system: Alternaria alternata; assay: Antifungal activity against Alternaria alternata assessed as mycelial growth at 200 umol/L by filter disk method relative to control; format: functional; conditions: in the assay text read “by incorporation into growth medium” for “by filter disk method”; outline: as §1
[32] = test system: Fulvia fulva; assay: Antifungal activity against Cladosporium fulvum assessed as mycelial growth at 50 umol/L by filter disk method relative to control; format: functional; conditions: in the assay text read “by incorporation into PDA growth medium” for “by filter disk method”; outline: as §1
[33] = test system: Trichoderma viride; assay: Antifungal activity against Trichoderma viride assessed as mycelial growth at 200 umol/L by filter disk method relative to control; format: functional; conditions: in the assay text read “by incorporation into growth medium” for “by filter disk method”; outline: as §1
[34] = test system: Alternaria dianthi; assay: Antifungal activity against Alternaria dianthi assessed as mycelial growth at 50 umol/L by filter disk method relative to control; format: functional; conditions: in the assay text read “by incorporation into growth medium” for “by filter disk method”; outline: as §1
[35] = test system: Guignardia aesculi; assay: Antifungal activity against Guignardia aesculi assessed as mycelial growth at 15 mg/disk by filter disk method relative to control; format: functional; outline: as §2
[36] = test system: Guignardia aesculi; assay: Antifungal activity against Guignardia aesculi assessed as mycelial growth at 200 umol/L by filter disk method relative to control; format: functional; conditions: in the assay text read “by incorporation into growth medium” for “by filter disk method”; outline: as §1
[37] = Antifungal activity against Polyporus marginatus assessed as mycelial growth at 200 umol/L by filter disk method relative to control; format: functional; conditions: in the assay text read “by incorporation into growth medium” for “by filter disk method”; outline: as §1
[38] = test system: Fusarium oxysporum f. sp. dianthi; assay: Antifungal activity against Fusarium oxysporum dianthi assessed as mycelial growth at 200 umol/L by […] relative to control; format: functional; outline: as §1
[39] = test system: Penicillium expansum; assay: Antifungal activity against Penicillium expansum assessed as mycelial growth at 200 umol/L […] relative to control; format: functional; outline: as §1
[40] = test system: Polyporus; assay: Antifungal activity against Polyporus marginatus assessed as mycelial growth at 100 umol/L by filter disk method relative to control; format: functional; conditions: in the assay text read “by incorporation into growth medium” for “by filter disk method”; outline: as §1
[41] = test system: Fusarium basilici; assay: Antifungal activity against Fusarium basilici assessed as mycelial growth at 15 mg/disk by filter disk method relative to control
[42] = test system: Globisporangium ultimum; assay: Antifungal activity against Pythium ultimum assessed as mycelial growth at 0.15 mg/disk by filter disk method relative to control; format: functional; outline: as §2

CC[C@@H](CO)COc1cc2c(C)cc(=O)oc2cc1O [PAVIETIN]
Activity [1]: 68.6% | Activity [2]: 51.4% | Activity [3]: 93.6% | Activity [4]: 70.4% | Activity [5]: 86.8% | Activity [6]: 78.8% | Activity [7]: 84.6% | Activity [8]: 82% | Activity [9]: 50% | Activity [10]: 48.4% | Activity [11]: 85.3% | Activity [12]: 87.8% | Activity [13]: 83.3% | Activity [14]: 77% | Activity [15]: 68.8% | Activity [16]: 81.6% | Activity [17]: 78.3% | Activity [18]: 46.5% | Activity [19]: 71.3% | Activity [20]: 60.8% | Activity [21]: 64.9% | Activity [22]: 68.1% | Activity [23]: 78.8% | Activity [24]: 78% | Activity [25]: 64% | Activity [26]: 73.2% | Activity [27]: 64.6% | Activity [28]: 91.8% | Activity [29]: 80.2% | Activity [30]: 76.4% | Activity [31]: 58.5% | Activity [32]: 88.6% | Activity [33]: 61.5% | Activity [34]: 89.5% | Activity [35]: 33.8% | Activity [36]: 20.7% | Activity [37]: 76.1% | Activity [38]: 66.9% | Activity [39]: 29.9% | Activity [40]: 86.2% | Activity [41]: 59% | Activity [42]: 88.4%
